Drawing on ChEMBL document CHEMBL3603743, “Design, synthesis and biological evaluation of saccharin-based N-hydroxybenzamides as histone deacetylases (HDACs) inhibitors” (Bioorg Med Chem, 2015), this text covers IC50 and Activity for 30 compounds.

Assay [1] addresses Histone deacetylase (HDAC1 and HDAC2) (Homo sapiens, UniProt Q13547+Q92769). Nature of the assay: Inhibition of HDAC1/2 in human HeLa cells nuclear extracts using acetylated histone peptide as substrate after 30 mins by Color de Lys assay. The assay is classed as cell-based.
Assay [2] concerns MDA-MB-231. Nature of the assay: Induction of apoptosis in human MDA-MB-231 cells assessed as total apoptotic cells at 1 uM after 24 hrs using Annexin V-FITC and propidium iodide staining by flow cytometry. The assay is classed as functional. Put shortly: (§1)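 MDA-MB-231 cells (1.2 × 10⁵) exposed to compound for 24 h, then harvested and washed in PBS. Cells resuspended in Annexin V-FITC binding buffer, stained with Annexin V-FITC plus propidium iodide for 10 min at room temperature, held on ice and analysed by flow cytometry.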
A general note: In flow cytometry, cells or beads pass a laser one at a time.

Assay [3] has as its system MDA-MB-231. Nature of the assay: Induction of apoptosis in human MDA-MB-231 cells assessed as late apoptotic cells at 4 uM after 24 hrs using Annexin V-FITC and propidium iodide staining by flow cytometry (reference value: 4.04%). Type of assay: functional. The procedure, abridged:
as §1

Assay [4] has as its system MDA-MB-231. Description: Induction of apoptosis in human MDA-MB-231 cells assessed as late apoptotic cells at 1 uM after 24 hrs using Annexin V-FITC and propidium iodide staining by flow cytometry (reference value: 4.04%). The assay is classed as functional. Put shortly:
as §1

In assay [5] the test system is MDA-MB-231. Description: Induction of apoptosis in human MDA-MB-231 cells assessed as early apoptotic cells at 4 uM after 24 hrs using Annexin V-FITC and propidium iodide staining by flow cytometry (reference value: 2.60%). The assay is classed as functional. The procedure, abridged: as §1
Assay [6] relates to PC-3. Description: Antiproliferative activity against human PC3 cells after 48 hrs by MTT assay. The assay is classed as functional, cell-based. Particulars: PC-3, 48 h. On the technique in general: Tetrazolium dyes change colour on reduction, which living cells bring about.
The test system of assay [7] is MDA-MB-231. Nature of the assay: Antiproliferative activity against human MDA-MB-231 cells after 48 hrs by MTT assay. Type of assay: functional, cell-based. Particulars: MDA-MB-231, 48 h.
Assay [8] deals with MDA-MB-231. Nature of the assay: Induction of apoptosis in human MDA-MB-231 cells assessed as early apoptotic cells at 1 uM after 24 hrs using Annexin V-FITC and propidium iodide staining by flow cytometry (reference value: 2.60%). The assay is classed as functional. The procedure, abridged:
as §1

Assay [9] in a line: Antiproliferative activity against human KG1 cells after 48 hrs by MTT assay. The assay is classed as functional, cell-based. Particulars: KG-1, 48 h.

Bounds are passed on as bounds.

By IC50 is commonly meant the concentration that gives 50% inhibition. `O=C(CCCCCN1C(=O)c2ccccc2S1(=O)=O)NCc1ccc(C(=O)NO)cc1` came in with an IC50 in [1] of 2.65 µM.
Turning to `O=C(CCN1C(=O)c2ccccc2S1(=O)=O)Nc1cccc(C(=O)NO)c1`, the concentration for half-maximal inhibition (IC50) in assay [1] is above 5 µM.
As for `O=C(Cc1ccccc1)Nc1ccc2c(c1)S(=O)(=O)N(Cc1ccc(C(=O)NO)cc1)C2=O`, the IC50 in assay [1] came to 0.53 µM.
The compound `O=C(CCN1C(=O)c2ccccc2S1(=O)=O)Nc1ccc(C(=O)NO)cc1` registered an IC50 in assay [1] of 0.3 µM.
As to `O=C(CCN1C(=O)c2ccccc2S1(=O)=O)NCc1ccc(C(=O)NO)cc1`, the IC50 in [1] was 2.79 µM. This IC50 lies about 9.3-fold higher than the previous one.
With `O=C(CCN1C(=O)c2ccc(-c3ccccc3)cc2S1(=O)=O)Nc1ccc(C(=O)NO)cc1`, the Activity in [2] was determined as 16.76%; in [3], 9.86%; in assay [4] it was 7.49%; in assay [5], 13.48%; in assay [8] it was 9.27%. Further, the half-inhibitory concentration (IC50) is 8.79 µM in assay [6], 3.45 µM in assay [7], 1.7 µM in assay [1] and 5.23 µM in assay [9].
As to `COc1cc(C(=O)Nc2ccc3c(c2)S(=O)(=O)N(Cc2ccc(C(=O)NO)cc2)C3=O)cc(OC)c1OC`, the IC50 in assay [1] came out at 1.71 µM.
Compound `O=C(NO)c1ccc(CN2C(=O)c3ccc(NC(=O)c4ccc(-c5ccccc5)cc4)cc3S2(=O)=O)cc1` yielded an IC50 in assay [1] above 5 µM.
In assay [1], `O=C(NO)c1ccc(CN2C(=O)c3ccc(-c4ccccc4)cc3S2(=O)=O)cc1` came in with an IC50 of 0.386 µM.
`O=C(CCN1C(=O)c2ccc(I)cc2S1(=O)=O)Nc1ccc(C(=O)NO)cc1`: the 50% inhibitory concentration (IC50) in assay [1] was found to be 0.523 µM.
As to `O=C(CCCN1C(=O)c2ccc(-c3ccccc3)cc2S1(=O)=O)Nc1ccc(C(=O)NO)cc1`, the IC50 in [6] was above 25 µM; in assay [7] it was 9.9 µM; in [1] it was 1.51 µM; in assay [9], 11.6 µM.
The compound `O=C(CCCCN1C(=O)c2ccccc2S1(=O)=O)Nc1cccc(C(=O)NO)c1` came in with an IC50 in [1] above 5 µM.
In [1], `O=C(NO)c1ccc(CN2C(=O)c3ccc(NC(=O)c4ccc(F)cc4)cc3S2(=O)=O)cc1` gave an IC50 of 0.646 µM.
On to `O=C(NO)c1ccc(CN2C(=O)c3ccc(I)cc3S2(=O)=O)cc1`, for which the IC50 in assay [1] was determined as 1.335 µM.
`O=C(NO)c1ccc(CN2C(=O)c3ccc(NC(=O)c4ccccc4)cc3S2(=O)=O)cc1` had an IC50 in assay [1] of 0.38 µM.
For `O=C(NO)c1ccc(CN2C(=O)c3ccc([N+](=O)[O-])cc3S2(=O)=O)cc1`, the IC50 in [1] is above 5 µM.
Same read-out and setting: the figure for `O=C(CCCN1C(=O)c2ccc(I)cc2S1(=O)=O)Nc1ccc(C(=O)NO)cc1` is 0.419 µM.
Turning to `O=C(CCCCCCC(=O)Nc1ccccc1)NO` [VORINOSTAT], the Activity in [2] stood at 11.32%; in assay [3] it was 7.66%; in [4] it was 3.32%; in assay [5] it was 7.1%; in assay [8] it was 8%.
In turn, `O=C(CCCCN1C(=O)c2ccc(I)cc2S1(=O)=O)Nc1ccc(C(=O)NO)cc1` came in with an IC50 in [1] of 0.305 µM.
In assay [1], `O=C(CCCCN1C(=O)c2ccc(-c3ccccc3)cc2S1(=O)=O)Nc1ccc(C(=O)NO)cc1` returned an IC50 above 5 µM.
For `Cc1ccc(/C=C/C(=O)Nc2ccc3c(c2)S(=O)(=O)N(Cc2ccc(C(=O)NO)cc2)C3=O)cc1`, the IC50 in [1] amounted to 1.297 µM.
`O=C(CCCCN1C(=O)c2ccccc2S1(=O)=O)NCc1ccc(C(=O)NO)cc1` yielded an IC50 in [1] of 3.4 µM.
`O=C(CCCN1C(=O)c2ccccc2S1(=O)=O)Nc1ccc(C(=O)NO)cc1`: the Activity in assay [2] turned out to be 7.5%; in assay [3], 5.35%; in assay [4], 4.06%; in assay [5], 4.7%; in [8], 3.44%. Further, the IC50 is above 25 µM in assay [6], 8.71 µM in assay [7] and 0.233 µM in assay [1].
`O=C(CCCN1C(=O)c2ccc([N+](=O)[O-])cc2S1(=O)=O)Nc1ccc(C(=O)NO)cc1` registered a half-inhibitory concentration (IC50) in [1] of 1.66 µM.
Regarding `O=C(NO)c1ccc(CN2C(=O)c3ccc(NC(=O)c4ccc(C(F)(F)F)cc4)cc3S2(=O)=O)cc1`, in assay [1], the IC50 stood at 1.413 µM.
In turn, `O=C(NO)c1ccc(CN2C(=O)c3ccccc3S2(=O)=O)cc1` came in with an IC50 in [1] of 1.398 µM.
In turn, `O=C(CCCN1C(=O)c2ccccc2S1(=O)=O)Nc1cccc(C(=O)NO)c1` came in with a half-inhibitory concentration (IC50) in assay [1] above 5 µM.
`O=C(CCCCCN1C(=O)c2ccc([N+](=O)[O-])cc2S1(=O)=O)Nc1cccc(C(=O)NO)c1` yielded an IC50 in [1] above 5 µM.
For `O=C(CCCCCN1C(=O)c2ccccc2S1(=O)=O)Nc1cccc(C(=O)NO)c1`, the IC50 in assay [1] is above 5 µM.
Still for that read-out and setting: with `O=C(CCN1C(=O)c2ccc([N+](=O)[O-])cc2S1(=O)=O)Nc1ccc(C(=O)NO)cc1` the figure was 2.02 µM.
